A short description of test [1]: Inhibition of pig heart succinate-cytochrome c reductase (Electron transport protein complex 2/3) assessed as increase of cytochrome c by spectrophotometer. Details: species or system Sus scrofa.
For test [2], the species on record is Sus scrofa. Put plainly: Inhibition of pig heart Succinate-ubiquinone oxidoreductase assessed as decrease of 2,6-dichlorophenolindophenol by spectrophotometer. The procedure, abridged:
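Complex II activity within porcine SCR, with succinate and DCIP as substrates. Final concentrations: 100 mM PBS pH 7.4, 0.3 mM EDTA, 20 mM succinate, 53 µM DCIP; adding enzyme starts the reaction. DCIP reduction was followed as absorbance decrease at 600 nm (ε 21 mM⁻¹ cm⁻¹).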

For test [3], the species on record is Sus scrofa. Put plainly: Inhibition of pig heart Cytochrome b-c1 complex assessed as oxidation of DBH2 by spectrophotometer. The procedure, abridged: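 Porcine SCR preparation at 0.1 nM, reaction with 100 µM oxidized cytochrome c and 100 µM DBH2 in 100 mM PBS (pH 7.4), 0.3 mM EDTA; run at 23 °C both without and with 750 µM lauryl maltoside. For kinetics, DBH2 was varied over 20–200 µM with 0–5000 nM inhibitor, and Ki was fitted on a competitive model. DBH2 concentration was set from A288–A320.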

The species named for test [4] is Sus scrofa. Nature of the test: Activity of pig heart Cytochrome b-c1 complex using DBH2 as substrate by Line-weaverBurk plot analysis. In a few lines:
(§1)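 Porcine SCR preparation (0.1 nM) as the bc1 source, at 23 °C in 100 mM PBS pH 7.4, 0.3 mM EDTA and 750 lauryl maltoside. Substrates were 100 oxidized cytochrome c and DBH₂ varied over 20–200. Cytochrome c reduction was followed with and without inhibitor. Km(DBH₂), Vmax and Ki came from double-reciprocal plots, assuming competitive inhibition.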

Test [5] can be described thus: Competitive inhibition of pig heart Cytochrome b-c1 complex using DBH2 as substrate by Line-weaverBurk plot analysis. Details: species or system Sus scrofa. The procedure, abridged: as §1
Test [6] in a line: Competitive inhibition of pig heart Cytochrome b-c1 complex using DBH2 as substrate in presence of lauryl maltoside by Line-weaverBurk plot analysis. Further details: species or system Sus scrofa. In a few lines: as §1
Test [7] can be described thus: Competitive inhibition of pig heart Cytochrome b-c1 complex using DBH2 as substrate in absence of lauryl maltoside by Line-weaverBurk plot analysis. Further details: species or system Sus scrofa.
Test [8] in a line: Non-competitive inhibition of pig heart succinate-cytochrome c reductase (Electron transport protein complex 2/3) using cytochrome c as substrate by Line-weaverBurk plot analysis. Details: species or system Sus scrofa. In a few lines: (§2)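 Overall succinate→cytochrome c activity of porcine SCR (0.1 nM) was measured at 23 °C in 100 mM PBS pH 7.4, 0.3 mM EDTA and 20 mM succinate. Cytochrome c was varied over 1.16–16.02, with inhibitor at graded levels. Km(cyt c), Vmax and Ki came from double-reciprocal plots, assuming non-competitive inhibition.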

For test [9], the species on record is Sus scrofa. Put plainly: Activity of pig heart succinate-cytochrome c reductase (Electron transport protein complex 2/3) using cytochrome c as substrate by Line-weaverBurk plot analysis. The test is classed as tissue-based. The procedure, abridged: as §2
For test [10], the species on record is Sus scrofa. Put plainly: Inhibition of pig heart Succinate-ubiquinone oxidoreductase assessed as decrease of 2,6-dichlorophenolindophenol at 20 uM by spectrophotometer.
Test [11] is filed under the species Sus scrofa. Nature of the test: Ratio Ki for pig heart Cytochrome b-c1 complex to Ki for pig heart succinate-cytochrome c reductase (Electron transport protein complex 2/3).
The species named for test [12] is Sus scrofa. Put plainly: Ratio Vmax for pig heart succinate-cytochrome c reductase (Electron transport protein complex 2/3) to Vmax for pig heart Cytochrome b-c1 complex.

The term IC50 denotes the concentration at which inhibition is half-maximal. Broadly, the Km is the concentration of substrate that gives half-maximal velocity. The Vmax is the top rate of the reaction or transport when substrate is in excess. What is called Ki is the equilibrium dissociation constant of an inhibitor or competing ligand from its target. Read a low Ki as higher affinity.

The structures appear in SMILES notation. Activity calls are given as the source filed them. No cut-off for these calls is given here.

As to `COc1ccc(NN2C(=O)OC(C)(c3ccc(Br)nc3)C2=O)cc1` (centres undefined), in test [1], the IC50 is above 1000 nM. Moreover, the inhibition entry in the test filed under Sus scrofa [2] was “inactive”. Also, in the test filed under Sus scrofa [3], the inhibition entry was “Active”.
For `Cc1ccc(NN2C(=O)OC(C)(c3ccc(Oc4ccccc4)cc3)C2=O)cc1` (centres undefined) the same measures were 23.8 nM, “inactive” and “Active”.
On the same counts, the results for `CC1(c2ccc(Br)nc2)OC(=O)N(Nc2ccc(C(F)(F)F)cc2)C1=O` (centres undefined) are above 1000 nM, “inactive” and “Active”.
On to `CO/C=C(/C(=O)OC)c1ccccc1Oc1cc(Oc2ccccc2C#N)ncn1` [AZOXYSTROBIN], for which the Km worked out at 72.1 µM in the test listed under Sus scrofa [4] and 4.37 µM in the test listed under Sus scrofa [9]. Besides, the Vmax worked out at 0.0528 µM/s in the test listed under Sus scrofa [4] and 0.0099 µM/s in the test listed under Sus scrofa [9]. Also, the inhibition constant Ki was 204 nM in test [5] and 295 nM in test [8]. Besides, the concentration for half-maximal inhibition (IC50) is 527 nM in test [6], 435 nM in test [7] and 291 nM in test [8].
Consider `CC1(c2ccc(Oc3ccccc3)cc2)OC(=O)N(Nc2ccc(C(=O)O)cc2)C1=O` (centres undefined), for which, in [1], the IC50 was found to be 5310 nM. Moreover, in the test filed under Sus scrofa [2], the inhibition result was “inactive”. Besides, the inhibition result in the test filed under Sus scrofa [3] was “Active”.
For `CC1(c2ccc(Br)nc2)OC(=O)N(Nc2ccc(Cl)cc2)C1=O` (centres undefined) the same measures were above 1000 nM, “inactive” and “Active”.
For the compound `CC1(c2ccc(Oc3ccccc3)cc2)OC(=O)N(Nc2cccc(C(=O)O)c2)C1=O` (centres undefined), the IC50 in [1] was found to be 24 nM. Also, the inhibition entry in the test filed under Sus scrofa [2] is “inactive”. Moreover, in the test listed under Sus scrofa [3], the inhibition result is “Active”.
Regarding `CC1(c2ccc(Br)nc2)OC(=O)N(Nc2ccccc2)C1=O` (centres undefined), the IC50 in [1] is above 1000 nM. Besides, the inhibition entry in the test filed under Sus scrofa [2] was “inactive”. Further, the inhibition result in the test listed under Sus scrofa [3] is “Active”.
For the compound `CC1(c2ccc(Br)nc2)OC(=O)N(Nc2ccc(C#N)cc2)C1=O` (centres undefined), the 50% inhibitory concentration (IC50) in test [1] is above 1000 nM. Also, the inhibition result in the test listed under Sus scrofa [2] was “inactive”. Also, the inhibition result in the test listed under Sus scrofa [3] is “Active”.
On the same counts, the results for `CC1(c2ccc(Oc3ccccc3)cc2)OC(=O)N(Nc2ccc(C(F)(F)F)cc2)C1=O` (centres undefined) are 63.3 nM, “inactive” and “Active”.
For the compound `Cc1ccc(NN2C(=O)OC(C)(c3ccc(Oc4ccccc4)cc3)C2=O)c(C)c1` (centres undefined), the half-maximal inhibitory concentration (IC50) in test [1] worked out at 15.9 nM. In addition, the inhibition entry in the test listed under Sus scrofa [2] was “inactive”. In the test listed under Sus scrofa [3], the inhibition result is “Active”.
`CC1(c2ccc(Br)nc2)OC(=O)N(Nc2ccc([N+](=O)[O-])cc2)C1=O` (centres undefined): in test [1], the concentration for half-maximal inhibition (IC50) was above 1000 nM. In addition, the inhibition entry in the test filed under Sus scrofa [2] was “inactive”. For the same compound, the inhibition entry in the test filed under Sus scrofa [3] was “Active”.
Turning to `CC1(c2ccc(Oc3ccccc3)cc2)OC(=O)N(Nc2ccccc2)C1=O` (centres undefined), the Michaelis-Menten constant (Km) was determined as 66.2 µM in the test listed under Sus scrofa [4] and 4.47 µM in the test listed under Sus scrofa [9]. Also, the maximum rate (Vmax) was determined as 0.0598 µM/s in the test listed under Sus scrofa [4] and 0.0081 µM/s in the test listed under Sus scrofa [9]. Also, the Ki in test [5] turned out to be 51.4 nM; in test [8], 3.62 nM. The IC50 in test [1] is 3.62 nM; in [6], 142 nM; in [7], 48.2 nM; in test [8] it was 4.78 nM. In addition, the inhibition result in the test filed under Sus scrofa [10] was “inactive”. Further, in the test filed under Sus scrofa [11], the Ratio Ki worked out at 15.
For `CC1(c2ccc(Br)nc2)OC(=O)N(Nc2ccc(Br)cc2)C1=O` (centres undefined), in test [1], the IC50 was above 1000 nM. Besides, the inhibition entry in the test filed under Sus scrofa [2] is “inactive”. Also, in the test filed under Sus scrofa [3], the inhibition result was “Active”.
Regarding `Cc1cccc(C)c1NN1C(=O)OC(C)(c2ccc(Oc3ccccc3)cc2)C1=O` (centres undefined), the 50% inhibitory concentration (IC50) in test [1] came to 1520 nM. In the test listed under Sus scrofa [2], the inhibition entry was “inactive”. In addition, in the test listed under Sus scrofa [3], the inhibition entry is “Active”.
For `CC1(c2ccc(Oc3ccccc3)cc2)OC(=O)N(Nc2ccc(F)cc2Br)C1=O` (centres undefined) the same measures were 60 nM, “inactive” and “Active”.
On the same counts, the results for `Cc1ccc(NN2C(=O)OC(C)(c3ccc(Br)nc3)C2=O)c(C)c1` (centres undefined) are above 1000 nM, “inactive” and “Active”.
Consider `CC1(c2ccc(Oc3ccccc3)cc2)OC(=O)N(Nc2ccc(Br)cc2)C1=O` (centres undefined), for which the Ratio in the test filed under Sus scrofa [12] was 0.14. In addition, the Km came out at 78 µM in the test filed under Sus scrofa [4] and 4.45 µM in the test filed under Sus scrofa [9]. The Vmax in the test filed under Sus scrofa [4] was found to be 0.0574 µM/s; in the test listed under Sus scrofa [9], 0.0081 µM/s. The Ki in test [5] was 329 nM; in test [8], 9.44 nM. Also, the IC50 came to 9.44 nM in [1], 1050 nM in test [6], 337 nM in test [7] and 9.03 nM in test [8]. Also, the inhibition entry in the test filed under Sus scrofa [10] and in the test listed under Sus scrofa [2] was “inactive” each time. The Ratio Ki in the test listed under Sus scrofa [11] stood at 35. The inhibition entry in the test listed under Sus scrofa [3] was “Active”.
As for `Cc1ccc(NN2C(=O)OC(C)(c3ccc(Br)nc3)C2=O)cc1` (centres undefined), the IC50 in [1] is above 1000 nM. In the test listed under Sus scrofa [2], the inhibition entry was “inactive”. Further, the inhibition result in the test filed under Sus scrofa [3] was “Active”.
On the same counts, the results for `CC1(c2ccc(Oc3ccccc3)cc2)OC(=O)N(Nc2ccc(Cl)cc2)C1=O` (centres undefined) are 18.8 nM, “inactive” and “Active”.
On the same counts, the results for `Cc1cccc(C)c1NN1C(=O)OC(C)(c2ccc(Br)nc2)C1=O` (centres undefined) are above 1000 nM, “inactive” and “Active”.
For `COc1ccc(NN2C(=O)OC(C)(c3ccc(Oc4ccccc4)cc3)C2=O)cc1` (centres undefined) the same measures were 57.9 nM, “inactive” and “Active”.
As for `CC1(c2ccc(Br)nc2)OC(=O)N(Nc2ccc(F)cc2Br)C1=O` (centres undefined), the IC50 in test [1] was above 1000 nM. For the same compound, in the test filed under Sus scrofa [2], the inhibition result was “inactive”. In the test listed under Sus scrofa [3], the inhibition result was “Active”.
In the case of `CC1(c2ccc(Oc3ccccc3)cc2)OC(=O)N(Nc2ccc(C#N)cc2)C1=O` (centres undefined), the half-maximal inhibitory concentration (IC50) in [1] worked out at 275 nM. Further, the inhibition entry in the test filed under Sus scrofa [2] is “inactive”. Also, the inhibition entry in the test filed under Sus scrofa [3] was “Active”.

(Values after ChEMBL document CHEMBL1811763, “Design, syntheses, and kinetic evaluation of 3-(phenylamino)oxazolidine-2,4-diones as potent cytochrome bc₁ complex inhibitors” (Bioorg Med Chem, 2011).)
